The values that follow come from ChEMBL document CHEMBL3822410, “Novel substituted isoxazole FXR agonists with cyclopropyl, hydroxycyclobutyl and hydroxyazetidinyl linkers: Understanding and improving key determinants of pharmacological properties” (Bioorg Med Chem Lett, 2016).

Each structure is given as a SMILES string. pEC50: −log10 of the molar value. In brackets after ≈: the same amount, converted by molar mass. Activity calls are given as the source filed them. The calls are words filed in the database; no cut-off is given here.

Data set [1] addresses T1, Bile acid receptor (Homo sapiens) (UniProt Q96RI1).
T1 sequence (whole entry): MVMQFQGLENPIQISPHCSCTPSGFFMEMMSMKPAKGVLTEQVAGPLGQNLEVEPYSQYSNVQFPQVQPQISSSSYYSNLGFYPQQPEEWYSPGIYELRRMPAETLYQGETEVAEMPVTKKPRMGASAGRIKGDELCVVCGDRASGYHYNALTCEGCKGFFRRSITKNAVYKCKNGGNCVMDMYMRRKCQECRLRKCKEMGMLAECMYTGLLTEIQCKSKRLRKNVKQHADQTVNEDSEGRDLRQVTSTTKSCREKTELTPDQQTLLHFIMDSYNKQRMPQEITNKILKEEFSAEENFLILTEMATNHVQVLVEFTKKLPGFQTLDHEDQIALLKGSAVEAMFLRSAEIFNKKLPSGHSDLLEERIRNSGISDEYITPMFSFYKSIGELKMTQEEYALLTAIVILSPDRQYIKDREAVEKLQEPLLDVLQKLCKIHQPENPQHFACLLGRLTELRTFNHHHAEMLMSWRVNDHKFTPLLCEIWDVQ
Kind of data set: Agonist activity at C-terminal Gal4-tagged human FXR (187 to 472 residues) expressed in HEK-293 cells co-expressing pFRluc by mammalian one hybrid assay relative to GW4064. The data set is classed as cell-based. The conditions noted are these: HEK293. The gist of the method:
(§1)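 Transient transfection of HEK293 cells with Gal4 DBD–human FXR LBD (187–472) chimera under CMV promoter plus pFRluc Gal4-driven firefly luciferase reporter. Cells treated with serial compound dilutions. EC50 from at least three experiments; efficacy is extrapolated maximum signal of the dose-response, GW4064 set to 100%.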

A short description of data set [2]: AUC in C57BL/6J mouse at 5 mg/kg, po and 1 mg/kg, iv. It is filed as ADME, organism-based. The conditions noted are these: in vivo. An outline of the steps:
(§2)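 Mice dosed 5 mg/kg orally and 1 mg/kg intravenously; bioavailability from both arms, all other parameters (AUC, Cmax, T1/2, Cl/F, Vd/F) calculated from the oral arm.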

The nature of data set [3]: Cmax in C57BL/6J mouse at 5 mg/kg, po and 1 mg/kg, iv. It is filed as ADME, organism-based. The conditions noted are these: in vivo. An outline of the steps: as §2
Data set [4] is described as follows: Oral bioavailability in C57BL/6J mouse at 5 mg/kg. The data set is classed as ADME, organism-based. The conditions noted are these: in vivo. The gist of the method:
as §2

Data set [5] is described as follows: Half life in C57BL/6J mouse at 5 mg/kg, po and 1 mg/kg, iv. The data set is classed as ADME, organism-based. The conditions noted are these: in vivo. An outline of the steps: as §2
The nature of data set [6]: Apparent oral volume of distribution in C57BL/6J mouse at 5 mg/kg. The conditions noted are these: in vivo. It is filed as ADME, organism-based. The gist of the method: as §2
Data set [7] has as its target T1, Bile acid receptor (Homo sapiens). Kind of data set: Agonist activity at GST-tagged FXR LBD (187 to 472 residues) (unknown origin) assessed as FXR interaction with b-CPSSHSSLTERHKILHRLLQEGSPS-COOH by FRET assay relative to GW4064.
Data set [8] concerns Mus musculus. Kind of data set: Reduction in total triglyceride level in high fat diet enriched with cholesterol fed C57BL/6J mouse plasma at 10 mg/kg, po through gavage for 10 days measured after 4 hrs of final dosage relative to vehicle treated-control. It is filed as functional, organism-based. An outline of the steps:
(§3)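 C57BL/6J mice pre-fed and kept on high fat diet (60% kcal fat) with 1% (w/w) cholesterol; 10 mg/kg by oral gavage for 10 days. Plasma total cholesterol and triglycerides taken at sacrifice 4 h after final dose, expressed as % change versus vehicle group.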

Data set [9] can be described thus: Apparent oral clearance in C57BL/6J mouse at 5 mg/kg. The conditions noted are these: in vivo. It is filed as ADME, organism-based. An outline of the steps: as §2
Data set [10] concerns the target T2, Bile acid receptor (Homo sapiens, UniProt Q96RI1).
T2 sequence (Q96RI1 whole entry): T1 sequence (whole entry)
In words: Agonist activity at GST-tagged FXR LBD (187 to 472 residues) (unknown origin) assessed as FXR interaction with b-CPSSHSSLTERHKILHRLLQEGSPS-COOH by FRET assay.

A short description of data set [11]: Permeability of the compound assessed as compound influx measured after 16 hrs by PAMPA assay. It is filed as ADME. The gist of the method:
(§4)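 PAMPA, 16 h at rt. Flux = [C_acceptor/(C_donor + C_acceptor)] × 100 × 2. Membrane enrichment = C_membrane × 2/(C_acceptor + C_donor), membrane phase extracted into a volume equal to the acceptor or donor compartment.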

The target in data set [12] is T2, Bile acid receptor. Kind of data set: Agonist activity at C-terminal Gal4-tagged human FXR (187 to 472 residues) expressed in HEK-293 cells co-expressing pFRluc by mammalian one hybrid assay. The data set is classed as cell-based, HEK293. An outline of the steps:
as §1

Data set [13] relates to Mus musculus. Kind of data set: Reduction in total cholesterol level in high fat diet enriched with cholesterol fed C57BL/6J mouse plasma at 10 mg/kg, po through gavage for 10 days measured after 4 hrs of final dosage relative to vehicle treated-control. It is filed as functional, organism-based. The gist of the method: as §3
A short description of data set [14]: Permeability of the compound assessed as compound enrichment in membrane compartment measured after 16 hrs by PAMPA assay relative to control. It is filed as ADME. The gist of the method: as §4
The target in data set [15] is T3, Nuclear receptor subfamily 1 group I member 2 (Homo sapiens, UniProt O75469).
T3 sequence (O75469 whole entry): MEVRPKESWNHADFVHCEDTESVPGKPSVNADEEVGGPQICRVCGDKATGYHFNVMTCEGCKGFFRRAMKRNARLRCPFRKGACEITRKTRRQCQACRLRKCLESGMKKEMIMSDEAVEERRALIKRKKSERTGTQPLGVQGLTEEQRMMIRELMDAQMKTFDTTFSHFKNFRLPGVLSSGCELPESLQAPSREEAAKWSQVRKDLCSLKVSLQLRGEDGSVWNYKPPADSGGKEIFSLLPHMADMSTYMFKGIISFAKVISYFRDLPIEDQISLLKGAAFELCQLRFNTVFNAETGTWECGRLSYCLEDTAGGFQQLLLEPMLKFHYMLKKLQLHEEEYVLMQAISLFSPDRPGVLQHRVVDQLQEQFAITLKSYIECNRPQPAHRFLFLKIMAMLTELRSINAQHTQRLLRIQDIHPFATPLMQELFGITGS
In words: Agonist activity at PXR (unknown origin) up to 5 uM.

Data set [16] in a line: Aqueous solubility of the compound. It is filed as physicochemical. The conditions noted are these: buffer.

As to `O=C(O)c1ccc(C2CC2c2ccc(OCc3c(-c4c(Cl)cccc4Cl)noc3C3CC3)cc2Cl)cc1` (racemic), the Efficacy was 85% in data set [1] and 100% in data set [7]. Besides, the AUC (usually the area under the concentration-time curve, a measure of exposure) in data set [2] was determined as 430 ng·h/mL. In addition, the Cmax (commonly the highest concentration seen after dosing) in data set [3] came to 280 ng/mL. For the same compound, the bioavailability (commonly the share of a dose that reaches the circulation, judged against a reference dose that is usually intravenous) in data set [4] was found to be 44%. In addition, the half-life (commonly the time in which the quantity being followed falls by half) in data set [5] is 30 min. Moreover, the Vd/F (commonly the volume of distribution divided by bioavailability) in data set [6] was 3.6 L/kg. For the same compound, the result in the data set on Mus musculus [8] and in the data set on Mus musculus [13] was Active. Further, in data set [9], the apparent clearance CL/F (as a rule, clearance divided by bioavailability, as obtained after extravascular dosing) stood at 85 mL/min/kg. In addition, the values for the pEC50 on Bile acid receptor [10] and at Bile acid receptor [12] were 6.88 and 7.12, respectively. Further, in data set [11], the permeability amounted to 14%. Besides, the “fold change (FC)” value in data set [14] worked out at 30.

For the compound `O=C(O)c1cccc([C@H]2C[C@](O)(c3ccc(OCc4c(-c5c(Cl)cccc5Cl)noc4C4CC4)cc3Cl)C2)c1`, the Efficacy in [1] came out at 79%; in data set [7], 100%. Besides, the AUC in [2] came to 8600 ng·h/mL. Also, the concentration in [3] peaked (Cmax) at 9800 ng/mL. In addition, the bioavailability in data set [4] is 49%. The compound also showed a half-life in [5] of 36 min. Besides, the Vd/F in [6] came out at 0.3 L/kg. In addition, the outcome in the data set with Mus musculus [8] and with Mus musculus [13] was Active. The CL/F in [9] was determined as 4.7 mL/min/kg. The pEC50 – broadly, −log10 of the EC50, conventionally taken in molar units – was 7.54 at Bile acid receptor [10] and 7.60 on Bile acid receptor [12]. Further, the permeability in [11] is listed as 24%. Further, the “fold change (FC)” value in data set [14] is on record as 27.

In the case of `CC(C)n1nc(C(=O)O)cc1[C@H]1C[C@](O)(c2ccc(OCc3c(-c4c(Cl)cccc4Cl)noc3C3CC3)cc2Cl)C1`, the results for the Efficacy in data set [1] and in data set [7] were 78% and 100%, respectively. Moreover, the AUC in data set [2] worked out at 960 ng·h/mL. The compound further came in with a peak concentration (Cmax) in data set [3] of 1470 ng/mL. For the same compound, in data set [4], the bioavailability came out at 18%. For the same compound, in [5], the half-life was 36 min. Further, in data set [15], the Activity entry was “Not Active”. Also, the Vd/F in data set [6] was 0.8 L/kg. The outcome with Mus musculus [8] and in the data set with Mus musculus [13] was Active. In addition, the apparent clearance (CL/F) in [9] worked out at 16 mL/min/kg. In addition, the pEC50 at Bile acid receptor [10] was 8.05; at Bile acid receptor [12], 6.96. In data set [11], the permeability turned out to be 46%. Also, the concentration in solution in [16] (solubility) was 171 µM (≈ 105 µg/mL). In [14], the “fold change (FC)” value was 11.

In the case of `O=C(O)c1cncc(N2CC(O)(c3ccc(OCc4c(-c5c(Cl)cccc5Cl)noc4C4CC4)cc3Cl)C2)c1`, the Efficacy in [1] is 71%; in data set [7], 102%. Further, in data set [15], the Activity entry was “Not Active”. Besides, the negative-log EC50 (pEC50) is 8.15 on Bile acid receptor [10] and 6.26 on Bile acid receptor [12]. Further, the permeability in data set [11] was 35%. The amount in solution in data set [16] (solubility) came to 197 µM (≈ 116 µg/mL). In addition, in data set [14], the “fold change (FC)” value is reported as 3.

For `CC(C)n1nc(C(=O)O)cc1C1CC1c1ccc(OCc2c(-c3c(Cl)cccc3Cl)noc2C2CC2)cc1Cl` (racemic), the values for the Efficacy in data set [1] and in data set [7] were 81% and 102%, respectively. Further, the AUC in data set [2] turned out to be 110 ng·h/mL. This compound also gave a Cmax in data set [3] of 160 ng/mL. In data set [4], this compound displayed a bioavailability of 11%. In data set [5], the half-life was 48 min. The Vd/F in data set [6] amounted to 5.5 L/kg. For the same compound, the result in the data set with Mus musculus [8] and in the data set on Mus musculus [13] was Active. For the same compound, the CL/F in [9] came out at 83 mL/min/kg. Besides, the pEC50 is 8.15 on Bile acid receptor [10] and 8.22 on Bile acid receptor [12]. In addition, the permeability in data set [11] worked out at 29%. Besides, the concentration in solution in data set [16] (solubility) came to 158 µM (≈ 92.7 µg/mL). In [14], the “fold change (FC)” value is reported as 22.
